Data: ChEMBL document CHEMBL3351736, “A promising camptothecin derivative: Semisynthesis, antitumor activity and intestinal permeability” (Eur J Med Chem, 2014)
The source made the active and inactive calls. The calls are words filed in the database; no cut-off is given here.

Legend:
Caco-2 [1] = experiment: Induction of apoptosis in human Caco2 cells assessed as necrotic cells at 0.05 uM after 48 hrs by Annexin V/propidium iodide staining-based flow cytometric analysis (reference value: 0.41 +/- 0.02%); assay type: functional
A-375 [2] = experiment: Induction of apoptosis in human A375 cells assessed as inhibition of DNA synthesis after 24 hrs by BrdU staining-based ELISA; assay type: functional, cell-based
Procedure, shortened: (§1)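 Cells seeded at 25,000/well; compounds added 24 h after seeding at a range of concentrations and incubated 24 h. Cells fixed, then colorimetric BrdU-incorporation ELISA. Absorbance read at 370-492 nm over 3 intervals of 5 min. Mean of three separate experiments with triplicate samples.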

Caco-2 [3] = experiment: Induction of apoptosis in human Caco2 cells assessed as vital cells at 0.05 uM after 24 hrs by Annexin V/propidium iodide staining-based flow cytometric analysis (reference value: 96.67 +/- 1.02%); assay type: functional
[4] = Permeability from basolateral to apical side in human Caco2 cells at 10 to 50 uM after 15 to 90 mins by HPLC analysis; assay type: ADME, cell-based; conditions: caco-2, 50 µM
Procedure, shortened: (§2)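 Caco-2 cells seeded at 400,000 per polycarbonate transwell insert (0.4 μm pore) and grown in DMEM for 19-22 days to confluence at 37°C, 5% CO2. TEER checked before and after each run. Compound in donor chamber, buffer in receiver. Run at 37°C with 50 rpm orbital shaking. Receiver sampled at 15, 30, 60 and 90 min with buffer replacement; donor sampled at start and end. HPLC quantitation; three independent experiments.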

[5] = Efflux ratio of effective permeability from basolateral to apical side over apical to basolateral side in human Caco2 cells at 10 to 50 uM after 15 to 90 mins by HPLC analysis; assay type: ADME, cell-based; conditions: Caco-2
Procedure, shortened: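 Caco-2 monolayers (400,000 cells per polycarbonate transwell insert, 0.4 µm pores) grown in DMEM for 19-22 days at 37 °C and 5% CO2. TEER was checked before and after each run. Compound was placed on the donor side and buffer on the receiver side, in both apical-to-basal and basal-to-apical directions, at 37 °C with 50 rpm orbital shaking. Receiver samples were taken at 15, 30, 60 and 90 min with buffer replaced, and donor samples at start and end. Analysis was by HPLC; three independent experiments.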

Small intestine = experiment: Effective permeability in Wistar rat small intestine assessed as absorption rate coefficient at 50 uM measured after 5 mins in every 5 min interval up to 30 mins; assay type: ADME, tissue-based
Procedure, shortened: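 Male Wistar rats fasted 2 h with water available, then anaesthetised with diazepam (1.67 mg/kg), ketamine (50 mg/kg) and atropine (1 mg/kg) and kept at 37°C on a heated surface. In situ intestinal perfusion. Perfusate sampled from 5 min at 5 min intervals up to 30 min. Absorption rate constant (Ka) and Peff derived.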

Caco-2 [6] = experiment: Induction of apoptosis in human Caco2 cells assessed as early apoptotic cells at 0.5 uM after 24 hrs by Annexin V/propidium iodide staining-based flow cytometric analysis (reference value: 0.72 +/- 0.03%); assay type: functional
A-375 [7] = experiment: Cytotoxicity against human A375 cells after 24 hrs by MTT assay; assay type: functional, cell-based; conditions: A-375, 24 h
Procedure, shortened: (§3)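 Cells seeded at 25000 per well and held 24 h at 37 °C in 5% CO2. Medium was then renewed and compounds added at increasing concentrations (DMSO 0.1%, or water for topotecan) for 24 h. MTT solution (5 mg/mL) was added for 3 h at 37 °C, then absorbance read at 570 nm, corrected at 630 nm. IC50 in µM.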

A-375 [8] = experiment: Induction of apoptosis in human A375 cells assessed as p53 phosphorylation at Ser15 by Western blotting analysis; assay type: functional, cell-based
Procedure, shortened: (§4)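 Cells treated 24 h. About 10^6 cells lysed on ice 15 min in Hepes pH 7.4/Triton X-100 buffer with phosphatase and protease inhibitors, then spun 13,000 × g. 30 µg protein run on 12% SDS-PAGE and blotted to nitrocellulose. Primary anti-phospho-p53 (Ser15) and anti-p53 at 1:1000 for 2 h at room temperature, then HRP secondary and ECL densitometry. Results referred to untreated control.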

MDA-MB-231 [9] = experiment: Induction of apoptosis in human MDA-MB-231 cells assessed as p53 phosphorylation at Ser15 by Western blotting analysis; assay type: functional, cell-based; procedure, shortened: as §4
[10] = Permeability from apical to basolateral side in human Caco2 cells at 10 to 50 uM after 15 to 90 mins by HPLC analysis; assay type: ADME, cell-based; conditions: caco-2, 50 µM; procedure, shortened: as §2
A-375 [11] = experiment: Induction of apoptosis in human A375 cells assessed as inhibition of DNA synthesis at 0.8 to 1.6 uM after 24 hrs by BrdU staining-based ELISA; assay type: functional, cell-based
Procedure, shortened: (§5)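 BrdU colorimetric cell proliferation ELISA. Cells seeded at 25,000 per well, compounds added 24 h after seeding and incubated 24 h. Cells fixed and the immunoassay run per kit. Absorbance read at 370-492 nm over 3 intervals of 5 min; absorbance difference proportional to BrdU incorporation. Mean of three separate experiments in triplicate, compared with untreated control.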

Caco-2 [12] = experiment: Induction of apoptosis in human Caco2 cells assessed as late apoptotic cells at 0.05 uM after 48 hrs by Annexin V/propidium iodide staining-based flow cytometric analysis (reference value: 2.20 +/- 0.77%); assay type: functional
HeLa [13] = experiment: Induction of apoptosis in human HeLa cells assessed as inhibition of DNA synthesis after 24 hrs by BrdU staining-based ELISA; assay type: functional, cell-based; procedure, shortened: as §1
Caco-2 [14] = experiment: Induction of apoptosis in human Caco2 cells assessed as early apoptotic cells at 0.05 uM after 24 hrs by Annexin V/propidium iodide staining-based flow cytometric analysis (reference value: 0.72 +/- 0.03%); assay type: functional
Caco-2 [15] = experiment: Induction of apoptosis in human Caco2 cells assessed as late apoptotic cells at 0.5 uM after 24 hrs by Annexin V/propidium iodide staining-based flow cytometric analysis (reference value: 2.20 +/- 0.77%); assay type: functional
MDA-MB-231 [16] = experiment: Cytotoxicity against human MDA-MB-231 cells after 24 hrs by MTT assay; assay type: functional, cell-based; conditions: MDA-MB-231, 24 h; procedure, shortened: as §3
[17] = Effective permeability in Wistar rat small intestine at 50 uM measured after 5 mins in every 5 min interval up to 30 mins; assay type: ADME, tissue-based; conditions: not told, read-out: Peff
Procedure, shortened: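 In situ intestinal perfusion in male Wistar rats fasted 2 h with water allowed. Anaesthesia with diazepam (1.67 mg/kg), ketamine (50 mg/kg) and atropine (1 mg/kg); animals kept at 37 °C. Perfusate sampled every 5 min from 5 to 30 min; absorption rate constant and Peff derived.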

Caco-2 [18] = experiment: Induction of apoptosis in human Caco2 cells assessed as necrotic cells at 0.5 uM after 48 hrs by Annexin V/propidium iodide staining-based flow cytometric analysis (reference value: 0.41 +/- 0.02%); assay type: functional
[19] = Cytotoxicity against human Caco2 cells after 24 hrs by MTT assay; assay type: functional, cell-based; conditions: Caco-2, 24 h
HeLa [20] = experiment: Induction of apoptosis in human HeLa cells assessed as inhibition of DNA synthesis at 0.8 to 1.6 uM after 24 hrs by BrdU staining-based ELISA; assay type: functional, cell-based; procedure, shortened: as §5
Caco-2 [21] = experiment: Induction of apoptosis in human Caco2 cells assessed as vital cells at 0.5 uM after 24 hrs by Annexin V/propidium iodide staining-based flow cytometric analysis (reference value: 96.67 +/- 1.02%); assay type: functional
Caco-2 [22] = experiment: Induction of apoptosis in human Caco2 cells assessed as late apoptotic cells at 0.05 uM after 24 hrs by Annexin V/propidium iodide staining-based flow cytometric analysis (reference value: 2.20 +/- 0.77%); assay type: functional

- permeability [4]: permeable
- efflux ratio at up to 50 µM [5]: > 1
- Ka (Small intestine): 2.25 h⁻¹
- permeability [10]: permeable
- Papp at 5 min, 50 µM [17]: 55.8 ×10⁻⁶ cm/s
Structure (SMILES): CC[C@@]1(O)C(=O)OCc2c1cc1n(c2=O)Cc2cc3c(CN(C)C)c(O)ccc3nc2-1.Cl [TOPOTECAN HYDROCHLORIDE]
- Activity (Caco-2 [1]): 2.36%
- inhibition (A-375 [2]): Dose-dependent effect
- Activity (Caco-2 [3]): 71.4%
- Activity (Caco-2 [6]): 4.4%
- IC50 (A-375 [7]): 162 nM
- Activity (A-375 [8]): Active
- Activity (MDA-MB-231 [9]): Active
- Activity (A-375 [11]): Active
- Activity (Caco-2 [12]): 48.06%
- inhibition (HeLa [13]): Dose-dependent effect
- Activity (Caco-2 [14]): 5.42%
- Activity (Caco-2 [15]): 33.98%
- IC50 (MDA-MB-231 [16]): 473 nM
- Activity (Caco-2 [18]): 2.88%
- IC50 [19]: 119 nM
- Activity (HeLa [20]): Active
- Activity (Caco-2 [21]): 53.08%
- Activity (Caco-2 [22]): 19.54%
